Test results from ChEMBL document CHEMBL1131039, “Styrylquinoline derivatives: a new class of potent HIV-1 integrase inhibitors that block HIV-1 replication in CEM cells” (J Med Chem, 1998).

Legend:
CCRF-CEM [1] = test: Antiviral activity was measured as IC50 by calculating amount of virus present in CEM cells by P24 ELISA test; type: functional, cell-based; settings: Homo sapiens
Procedure, shortened: (§1)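 Same CEM/HIV-1 PLN4-3 infection scheme: virus washed off after 2 h, compound in DMSO added in fresh medium, supernatants harvested 72 h post-infection. Viral load measured as virion-associated p24 antigen by ELISA in the culture supernatants.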

CCRF-CEM [2] = test: Toxicity was measured by MTT assay after 72 hours at 100 uM; type: functional, Homo sapiens
Procedure, shortened: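 Infected CEM cells exposed to compounds (in DMSO) at 100 μM; viability after 72 h by MTT. MTT (7.5 mg/mL in phosphate buffer) added per well, 4 h at 37 °C under CO2. Formazan dissolved in 10% SDS, 10 mM HCl, absorbance at 570 nm. Average of three experiments.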

[3] = system: Human immunodeficiency virus 1; test: Effect upon disintegration catalyzed by the deletion mutant; type: functional
CCRF-CEM [4] = test: (§2) Cytotoxicity (TC90) was measured by MTT transformation assay; type: functional, Homo sapiens
CCRF-CEM [5] = test: Antiviral activity was measured as IC90 by calculating amount of virus present in CEM cells by P24 ELISA test; type: functional; settings: Homo sapiens; procedure, shortened: as §1
[6] = target: T1, Human immunodeficiency virus type 1 integrase (Human immunodeficiency virus 1, UniProt Q7ZJM1); test: HIV integrase inhibitory potency was evaluated as IC50 on 3' processing of target DNA.
T1 sequence (Q7ZJM1 whole entry): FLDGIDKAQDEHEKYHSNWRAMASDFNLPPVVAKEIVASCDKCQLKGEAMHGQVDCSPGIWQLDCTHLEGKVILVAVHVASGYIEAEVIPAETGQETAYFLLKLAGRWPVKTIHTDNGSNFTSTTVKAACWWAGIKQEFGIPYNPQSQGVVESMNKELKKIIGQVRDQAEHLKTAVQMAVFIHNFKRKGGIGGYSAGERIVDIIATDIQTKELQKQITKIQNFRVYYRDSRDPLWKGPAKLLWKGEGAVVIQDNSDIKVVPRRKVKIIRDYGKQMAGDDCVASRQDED

CCRF-CEM [7] = test: Cytotoxicity (TC50) was measured by MTT transformation assay; type: functional; settings: Homo sapiens, read-out: TC50 (the source's name)
[8] = target: T1, Human immunodeficiency virus type 1 integrase; test: In vitro anti-HIV integrase activity against integration (strand transfer) of target plasmid.
CCRF-CEM [9] = test: Toxicity was measured by MTT assay after 120 hours at 100 uM; type: functional, Homo sapiens
Procedure, shortened: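 Infected CEM cells exposed to compounds at 100 μM; viability assessed 120 h after infection by MTT transformation assay (formazan solubilized in SDS/HCl, absorbance at 570 nm).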

CCRF-CEM [10] = test: Antiviral activity was measured as IC50 by calculating amount of virus present in CEM cells by beta-galactosidase assay.; type: functional, cell-based; settings: Homo sapiens
Procedure, shortened: (§3)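 HIV-1 PLN4-3 (cell-free virus from CEM transfection) infection of CEM cells (RPMI-1640, 10% FCS), triplicate wells. Virus removed at 2 h, compounds in DMSO added in fresh medium at increasing concentrations. Supernatants taken at 72 h and used to infect HeLaCD4+-β-gal (P4) cells for 24 h. Lysate incubated with CPRG for 1 h, read at 570 nm. Average of three experiments.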

CCRF-CEM [11] = test: Antiviral activity was measured as IC90 by calculating amount of virus present in CEM cells by beta-galactosidase assay.; type: functional; settings: Homo sapiens; procedure, shortened: as §3
CCRF-CEM [12] = test: Antiviral activity was measured as IC25 by calculating amount of virus present in CEM cells by beta-galactosidase assay.; type: functional; settings: Homo sapiens; procedure, shortened: as §3
CCRF-CEM [13] = test: Antiviral activity was measured as IC50 by calculating amount of virus present in CEM cells by P4 infection; type: functional, cell-based; settings: Homo sapiens; procedure, shortened: as §3
CCRF-CEM [14] = test: Antiviral activity was measured as IC90 by calculating amount of virus present in CEM cells by P4 infection; type: functional; settings: Homo sapiens; procedure, shortened: as §3
CCRF-CEM [15] = test: as §2; type: functional; settings: Homo sapiens
[16] = target: T1, Human immunodeficiency virus type 1 integrase; test: In vitro anti-HIV integrase activity against 3' processing of target plasmid.
Procedure, shortened: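 Buffer: 20 mM Tris pH 7.2, 30 mM NaCl, 10% glycerol, 10 mM DTT, 0.01% NP40 and 10 mM MnCl2. Compounds were tested over a concentration range, and IC50 was taken for inhibition of 3'-processing.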

IC50 [6] | IC50 [8] | Compound | Toxicity (CCRF-CEM [2]) | IC50 ([3]; Human immunodeficiency virus 1) | TC90 (CCRF-CEM [4]) | CC50 (CCRF-CEM [7]) | IC25 (CCRF-CEM [12]) | other results
> 100 µM | > 100 µM | CC(=O)Oc1cccc2ccc(/C=C/c3ccccc3)nc12 | – | – | – | – | – | –
> 100 µM | > 100 µM | Cc1ccc2cccc(OC(=O)/C=C/c3ccc(O)c(O)c3)c2n1 | – | – | – | – | – | –
> 100 µM | > 100 µM | COc1ccc(/C=C/C(=O)Oc2cccc3ccc(C)nc23)cc1OC | – | – | – | – | – | –
> 100 µM | > 100 µM | Nc1cccc2ccc(/C=C/c3ccc(O)c(O)c3)nc12 | – | – | – | – | – | –
> 100 µM | > 100 µM | CC(=O)Oc1ccc(/C=C/c2ccc3cccc(OC(C)=O)c3n2)cc1OC(C)=O | – | – | – | – | – | –
> 100 µM | > 100 µM | Oc1cccc2ccc(/C=C/c3ccccc3)nc12 | – | – | – | 50.1 µM | – | TC90 (CCRF-CEM [15]): > 100 µM
> 100 µM | > 100 µM | O=[N+]([O-])c1cccc2ccc(/C=C/c3ccc(O)c(O)c3)nc12 | – | – | – | – | – | –
– | > 100 µM | Cc1ccc2cccc(O)c2n1 [8-HYDROXY QUINALDINE] | – | – | – | – | – | IC50 [16]: > 100 µM

More lines, now with the values behind:

Compound | IC50 [6] | IC50 [8] | Toxicity (CCRF-CEM [2]) | IC50 ([3]; Human immunodeficiency virus 1) | TC90 (CCRF-CEM [4]) | CC50 (CCRF-CEM [7]) | IC25 (CCRF-CEM [12]) | other results
O=C([O-])c1ccc2ccc(/C=C/c3ccc(O)c(O)c3)nc2c1O.[Na+] | 0.8 µM | – | 0% | 0.7 µM | >100 µM | > 100 µM | – | IC50 (CCRF-CEM [1]): 20 µM; IC90 (CCRF-CEM [5]): > 100 µM
O=C(O)c1ccc2ccc(/C=C/c3cc(O)c(O)c(O)c3)nc2c1O [listing 1 of 2 here] | 0.26 µM | – | – | – | – | – | – | –
O=C(O)c1ccc2ccc(/C=C/c3ccc(O)cc3O)nc2c1O | 3.7 µM | 2.8 µM | 0% | 2.5 µM | >100 µM | > 100 µM | 26.3 µM | Toxicity (CCRF-CEM [9]): <10%; IC50 (CCRF-CEM [10]): 79.8 µM; IC90 (CCRF-CEM [11]): > 100 µM
O=C(O)c1ccc2ccc(/C=C/c3cc(O)c(O)c(O)c3)nc2c1O [listing 2 of 2 here] | 0.3 µM | 0.4 µM | 100% | 0.24 µM | 93.3 µM | 10.7 µM | 0.4 µM | IC50 (CCRF-CEM [10]): 1.2 µM; IC90 (CCRF-CEM [11]): 10.7 µM
O=C(O)c1ccc2ccc(/C=C/c3ccc(O)c(O)c3)nc2c1O | 2.4 µM | 1 µM | 0% | – | >100 µM | – | 0.46 µM | Toxicity (CCRF-CEM [9]): <10%; IC50 (CCRF-CEM [13]): 1.3 µM; IC50 [3]: 0.9 µM; IC90 (CCRF-CEM [14]): 12.3 µM
Cc1ccc2ccc(C(=O)O)c(O)c2n1 | > 100 µM | 114 µM | 0% | – | >100 µM | > 100 µM | > 100 µM | IC50 (CCRF-CEM [10]): > 100 µM; IC90 (CCRF-CEM [11]): > 100 µM
Oc1ccc(/C=C/c2ccc3cccc(O)c3n2)cc1O | 7.4 µM | 2.4 µM | 99% | 2.5 µM | 71 µM | 8.1 µM | 1.2 µM | IC50 (CCRF-CEM [10]): 3.6 µM
N#Cc1ccc2ccc(/C=C/c3ccc(O)c(O)c3)nc2c1O | 3 µM | – | – | 3.6 µM | 56.3 µM | 6.2 µM | – | –
O=C(O)c1cc(/C=C/c2ccc3ccc(C(=O)O)c(O)c3n2)ccc1O | 2.7 µM | 0.6 µM | 0% | 0.6 µM | >100 µM | > 100 µM | 20.9 µM | Toxicity (CCRF-CEM [9]): 0%; IC50 (CCRF-CEM [10]): 62 µM; IC90 (CCRF-CEM [11]): > 100 µM
Oc1cccc2ccc(/C=C/c3ccc4cccc(O)c4n3)nc12 | > 100 µM | – | – | – | – | – | – | –
Oc1ccc(/C=C/c2ccc3ccc(/C=C/c4ccc(O)c(O)c4)c(O)c3n2)cc1O | 2.2 µM | 3.4 µM | – | – | – | – | – | –
Oc1ccc(/C=C/c2ccc3ccccc3n2)cc1O | > 100 µM | – | – | – | – | 12.3 µM | – | TC90 (CCRF-CEM [15]): 100 µM
